In the EternaBench riboswitch data:

Tested on: MS2 coat protein
Experiment: apparent Kd, MS2 coat protein; higher = weaker binding; RNA-MaP array; FMN 200 µM where present
Outline: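 Designs on Illumina sequencing-chip clusters, transcribed by stalled E. coli RNA polymerase, were exposed to SNAP-549-labelled MS2 coat protein in doubling steps from 0.7 or 1.5 nM up to 3 µM, without and then with constant ligand. The buffer held 100 mM Tris-HCl pH 7.5, 80 mM KCl, 4 mM MgCl2, BSA, DTT, yeast tRNA and Tween-20. Apparent Kd values are medians of filtered per-cluster binding-curve fits to green signal normalised to red-channel RNA signal and control-cluster median Fmax.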

[1] = designed as: OFF switch for flavin mononucleotide, no ligand
[2] = ligand present: flavin mononucleotide, designed as: OFF switch for flavin mononucleotide
[3] = designed as: ON switch for flavin mononucleotide, no ligand
[4] = ligand present: flavin mononucleotide, designed as: ON switch for flavin mononucleotide

Sequence	apparent Kd [1] [nM]	apparent Kd [2] [nM]	apparent Kd [3] [nM]	apparent Kd [4] [nM]
UAUGGGUGUGUGAGGAUAUACGAAGGCAGUGGCCAGUAGAAGGUACAUGAGGAUCACCCAUGUGUCCAAAAGUG	14.1	18.4		
GCGAUUUUGUAGAAGGUACGUGAUUAGUCAAAGUAAGGAUAUACUGACAUGAGGAUCACCCAUGUAUUAAUAGUUAACAGUCGC			94.6	23.1
GUAGCUAUCGGAGGAUAUCCUCAGCGGAAACGCACAUGAGGAUCACCCAUGUAAAUAAAUAAUUUGGAGAAGGCCGAUAGCUAC			292	18.6
GACUUGUCAGGAUAUCUUACAUUUGCAUCUUAGUUACCAUUGGAGAAGGGACAUGAGGAUCACCCAUGUUUGGU	35.1	34.4		
GGAUUACAUGAGGAUCACCCAUGUGAGGAUAUCGAUGUCCUGUGUGGAGUGCGGGACUCGAGAAGGCACUUGGA	43.8	219		
CGAUAGGACAGAGGAUAUACACAUGAGGAUCACCCAUGUGAUUUCGGCGCGAAAGCGCCAAACAUGUAGAAGGCUGUCCUAUCG	11.3	4.89		
CUAUUCCGAGGAUAUACAUGAGGAUCACCCAUGUCGGGCCUCUGGCCUAAGGCCGAAAGUAGAAGGUGGGUUUC	64.6	61.5		
UGGUACUAGGGAGGAUAUGGGAAGAUACAUGAGGAUCACCCAUGUUUAAGAAUGCCGAGAGGCAAUUAGAAGGCCCUAGUACCU			983	148
AUUAUACAUGAGGAUCACCCAUGUAAUUAAUCUAGUAAGAUCUAGGAUAUCAGCUCGAAUAGAGCUGAGAAGGAGAUCACAUGU			53.6	20.7
AAAGAGCGAGGAUAUACGUAUCGGUGCGGCCAGCCGAUGUGACAUGAGGAUCACCCAUGUAGAAGGCGCAGAAA	26.9	35.4		
CACCGUUACGUAGGAUAUAGUACAUGAGGAUCACCCAUGUAAUAAAUGAGAAUUUCGGAUGUAUGCUAGAAGGACGAAAUCGGC	53	49.1		
GUCAGCUCGUGAGGAUAUACAUGUGCUGGAUACAGCACUAAUAGAAUCACAUGAGGAUCACCCAUGUAGAAGGCACGAGCUGAU	17.6	39.4		
GUCAGCUCGUGAGGAUAUACAACACUGCUUCGGCAGUGUAUUAAGAUCACAUGAGGAUCACCCAUGUAGAAGGCACGAGUUGAU	13.9	276		
GUCAGACGAGGAUAUAGAUUUAAGUACAUGAGGAUCACCCAUGUACACAUGUAUUUAGAUUUAGAAGGCGUCUGAC	594	700		
CACGAUCAUGUAGGAUAUAUACUGGAAUACAGUAUAGAAGGACAUGAGGAUCACCCAUGUUAUGUGCCUCCAAGUAAGAUCGUG	17.7	23.2		
UUAAUUAACAAGAAGGCAUACAUGAGGAUCACCCAUGUUCUACAUGGAUAAUGAGGAUAUUGCUAAUACAUGAGGAUCACCCAU	53.6	50.8		
AAGAAGACAGGAUAUACAUGAAAGAAAGAAAAGAAAAGAAAACAUGAGGAUCACCCAUGUAGAAGGGUCAAGAA	46.5	59.2		
UCGUAUACACAAGGAUAUCGAUGGCUUGUAGAUGCUACAUGAGGAUCACCCAUGUUUUUAUAUUGUGAGAAGGUGUAGUGUCGU			141	221
UUAAAUCAUGUAGGAUAUGCAUGGCGAAGCUACGCAGAAGGACAUGAGGAUCACCCAUGUUAUAGCGACCAAGUUAGGUUGCAA	88.7	211		
UUUCAGCAAGGAUAUACGGGCUGUGCUUUUCAUUUCUUACAACAUGAGGAUCACCCAUGUAGAAGGUGCAUCUU	72.5	111		
CAACCGUUGCAGAAGGUUAAAUAUAUCAACUUAUGGACAACAUGAGGAUCACCCAUGUUUUUGUUGAAGGAUAUGCAAGGGUUG	5.89	5.71		
ACCGAACAUGAGGAUCACCCAUGUGAGGAUAUAGACGUGAAUUAAACACGUAACAAAACUAGAAGGCACUGGGC	30.8	14.9		
CAUGUGUAAGGAUAUGACAAUGGUAUCUUCGGAUACCAUUGUCAGAAGGUACAUGAGGAUCACCCAUGUACAUC	14.3	16.8		
